# Laboratory results: ChEMBL document CHEMBL1133168, “Synthesis and SAR of 4-aryl-2-hydroxy-4-oxobut-2-enoic acids and esters and 2-amino-4-aryl-4-oxobut-2-enoic acids and esters: potent inhibitors of kynurenine-3-hydroxylase as potential neuroprotective agents” (J Med Chem, 2000)
# Biological target: Kynurenine 3-monooxygenase (Rattus norvegicus, UniProt O88867)
# Assay: Inhibition of Kynurenine-3-hydroxylase enzyme isolated from the rat liver
# Method in brief: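 Enzyme source: P2 mitochondrial pellet from rat liver, resuspended in 0.32 M sucrose. Activity measured as ³HOH release from 3-[³H]-L-kynurenine at its K_m concentration, 37 °C, under conditions linear with time and enzyme protein. Five inhibitor concentrations tested. IC50 taken as the mean of at least 2 experiments run in duplicate, with variation <20%.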
# Kynurenine 3-monooxygenase, sequence (O88867 whole entry): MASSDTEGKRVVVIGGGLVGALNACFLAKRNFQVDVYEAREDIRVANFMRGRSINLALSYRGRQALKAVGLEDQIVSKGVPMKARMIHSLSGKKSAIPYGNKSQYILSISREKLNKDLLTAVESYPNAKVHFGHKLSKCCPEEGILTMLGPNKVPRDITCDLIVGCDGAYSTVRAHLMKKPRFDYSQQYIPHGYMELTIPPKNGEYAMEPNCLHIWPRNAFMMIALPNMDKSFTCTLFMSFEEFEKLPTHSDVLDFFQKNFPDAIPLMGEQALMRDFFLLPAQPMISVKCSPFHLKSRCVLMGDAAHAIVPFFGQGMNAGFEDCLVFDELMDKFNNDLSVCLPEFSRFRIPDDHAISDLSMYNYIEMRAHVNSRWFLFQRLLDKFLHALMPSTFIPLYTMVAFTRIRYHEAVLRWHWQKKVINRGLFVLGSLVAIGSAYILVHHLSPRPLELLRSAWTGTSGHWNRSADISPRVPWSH
row,SMILES,IC50 [nM]
1,NC(CC(=O)c1cccc([N+](=O)[O-])c1)C(=O)O (racemic),8000
2,COC(=O)C(=O)/C=C(\O)c1cccc(F)c1,1600
3,COC(=O)C(=N)/C=C(\O)c1cccc(Cl)c1,7900
4,COC(=O)C(=O)/C=C(\O)c1cccc(Br)c1,2100
5,O=C(O)C(=O)/C=C(\O)c1ccc(Cl)cc1,3000
6,COC(=O)C(=O)/C=C(\O)c1ccc(F)c(F)c1,3300
7,COC(=O)C(=O)/C=C(\O)c1ccc(Cl)c(C)c1,4900
8,COC(=O)C(=O)/C=C(\O)c1ccc(F)c(Cl)c1,2600
9,O=C(O)C(=O)/C=C(\O)c1ccc(F)c(F)c1,120
10,COC(=O)C(=O)/C=C(\O)c1ccc(Cl)c([N+](=O)[O-])c1,11200
11,COC(=O)C(=O)/C=C(\O)c1ccc(Br)cc1,1900
12,COC(=O)C(=N)/C=C(\O)c1ccc(F)c(F)c1,3600
13,N[C@@H](CC(=O)c1cccc([N+](=O)[O-])c1)C(=O)O,4000

# More lines, now with the values ahead:
row,IC50 [nM],SMILES
1,270,O=C(O)C(=O)/C=C(\O)c1ccc(F)c(Cl)c1
2,1900,COC(=O)C(=O)/C=C(\O)c1ccc(Cl)c(Cl)c1
3,8100,COC(=O)C(=O)/C=C(\O)c1cccc(F)c1F
4,320,O=C(O)C(=O)/C=C(\O)c1cccc(Cl)c1
5,1700,O=C(O)C(=O)/C=C(\O)c1cccc(Br)c1
6,2400,N/C(=C\C(=O)c1cccc(Cl)c1)C(=O)O
7,1900,COC(=O)C(=O)/C=C(\O)c1cccc(Cl)c1
8,1700,Cc1cc(/C(O)=C/C(=O)C(=O)O)ccc1Cl
9,580,O=C(O)C(=O)/C=C(\O)c1cccc(F)c1
10,2000,O=C(O)C(=O)/C=C(\O)c1ccc(Cl)c([N+](=O)[O-])c1
11,820,N/C(=C\C(=O)c1ccc(F)c(Cl)c1)C(=O)O
12,1500,N/C(=C\C(=O)c1ccc(F)c(F)c1)C(=O)O
13,1000,N/C(=C\C(=O)c1ccc(Cl)c(Cl)c1)C(=O)O

# Biological target: Kynurenine 3-monooxygenase (Rattus norvegicus) (UniProt O88867)
# Assay: Inhibition of Kynurenine-3-hydroxylase enzyme isolated from the rat liver at 10 uM
# Kynurenine 3-monooxygenase (Rattus norvegicus), sequence (O88867 whole entry, looked up): as the sequence (O88867 whole entry) above
row,SMILES,inhibition [%]
1,O=C(O)C(=O)/C=C(\O)c1ccccc1[N+](=O)[O-],24
2,COC(=O)C(=O)/C=C(/O)c1ccc(C)cc1,12
3,COC(=O)C(=N)/C=C(\O)c1ccccc1,3
4,COC(=O)C(=N)/C=C(\O)c1ccc(Cl)cc1,13
5,COC(=O)C(=N)/C=C(\O)c1cccc(Br)c1,0
6,COC(=O)C(=N)/C=C(\O)c1ccc(C)cc1,4
7,COC(=O)C(=O)/C=C(\O)c1ccc(Cl)cc1,38
8,COC(=O)C(=N)/C=C(\O)c1ccc(Cl)c(C)c1,0
9,COC(=O)C(=O)/C=C(\O)c1ccccc1,23
10,O=C(O)C(=O)/C=C(\O)c1ccccc1,0
11,COC(=O)C(=O)/C=C(\O)c1ccc(F)cc1,22
12,COC(=O)C(=N)/C=C(\O)c1cccc(F)c1,0
13,COC(=O)C(=N)/C=C(\O)c1ccc(Br)cc1,0
14,COC(=O)C(=N)/C=C(\O)c1ccc(F)cc1,1
15,COC(=O)C(=N)/C=C(\O)c1ccc(F)c(Cl)c1,4
16,COC(=O)C(=N)/C=C(\O)c1ccc(Cl)c(Cl)c1,37
17,COC(=O)C(=O)/C=C(\O)c1ccccc1[N+](=O)[O-],1

# The next lines start with the values.
row,inhibition [%],SMILES
1,31,COC(=O)C(=O)/C=C(\O)c1ccccc1Cl
2,41,N/C(=C\C(=O)c1ccc(F)cc1)C(=O)O
3,31,COC(=O)C(=N)/C=C(\O)c1ccccc1Cl
4,17,N/C(=C\C(=O)c1ccccc1)C(=O)O
5,33,O=C(O)C(=O)/C=C(\O)c1ccccc1Cl
6,33,COC(=O)C(=N)/C=C(\O)c1cccc(Cl)c1Cl
7,19,N/C(=C\C(=O)c1ccccc1Cl)C(=O)O
8,14,COC(=O)C(=O)/C=C(\O)c1cccc(Cl)c1Cl
9,32,N/C(=C\C(=O)c1cccc(Cl)c1Cl)C(=O)O
10,33,N/C(=C\C(=O)c1ccc(Cl)cc1)C(=O)O
11,33,O=C(O)C(=O)/C=C(\O)c1cccc(Cl)c1Cl
